Xi reactivation – activators of X-chromosome reactivation in mouse fibroblasts. XiGFP mouse fibroblasts, % GFP-positive cells imaging, 3 d; cells co-treated with 5-aza-dC sensitizer; scaled so ellipticine positive control = 100%. AID 743238. activation, % at 7.58 µM. actives 0.055% (n = 360,000);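 active = mean normalized replicate activation at least 10% and every replicate at or above 10%; inconclusive = only one of the two criteria met; inactive = mean below 10% and not all replicates reach 10%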;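 also: 0% = median of on-plate neutral control wells and 100% = ellipticine 6 µM median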
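Material: XiGFP fibroblasts, SV40-immortalized; Buffer or medium: DMEM containing 5-aza-dC; Compound dosing: single point; Times: 3 days compound exposure.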
S100A4 inh HTS – S100A4-myosin IIA interaction inhibition. P26447. inhibition, % at 10.7 µM. S100A4/TAMRA-MyoIIA peptide fluorescence polarization. actives 0.14% (n = 360,000);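 active = mean inhibition of at least 70% across replicates, with every replicate also reaching that level; inconclusive = mean inhibition reaches 70% but some replicates fall short; inactive = mean inhibition below 70%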
Target sequence (P26447 whole entry, looked up): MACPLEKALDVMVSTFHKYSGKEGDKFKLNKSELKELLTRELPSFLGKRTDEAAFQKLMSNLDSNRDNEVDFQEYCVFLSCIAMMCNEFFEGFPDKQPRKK
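Material: S100A4 monomer protein | Medium: HEPES pH 7.2 with CaCl2, KCl, NaCl, DTT, Triton | Reagent: Labelled myosin peptide probe, 5 nM | Doses: One dose per compound | Times: 5 min incubation before reading | Benchmarks: Neutral control DMSO, positive control TFP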
DENV2 CPE – DENV2-induced cell death inhibition; CPE inhibition, % at 9.99 µM; DENV2-infected cells, cytopathic effect rescue, plate reader; actives 1.7% (n = 350,000); AID 651640; in the data active = CPE inhibition above about 20%, passing the limit was not always enough; inconclusive = no clear call, values can overlap the other calls; tested in BHK-21 cells;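 also: 0% = median of neutral control wells and 100% = median of positive control wells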
E-selectin induc – induces E-selectin expression in human endothelial cells; P16581; HUVEC E-selectin immunofluorescence imaging; normalized: neutral wells 0, TNF-alpha wells 100; activation, % at 7.58 µM; actives 0.37% (n = 260,000); AID 686992;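 active = mean E-selectin-positive cell signal at least 10% of the positive control, reached in at least 60% of replicates, without over 20% cell loss; inconclusive = no rule given, readout overlaps actives, possibly toxicity-flagged; inactive = the rest, including those meeting only one limit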
Target sequence (P16581 whole entry, looked up): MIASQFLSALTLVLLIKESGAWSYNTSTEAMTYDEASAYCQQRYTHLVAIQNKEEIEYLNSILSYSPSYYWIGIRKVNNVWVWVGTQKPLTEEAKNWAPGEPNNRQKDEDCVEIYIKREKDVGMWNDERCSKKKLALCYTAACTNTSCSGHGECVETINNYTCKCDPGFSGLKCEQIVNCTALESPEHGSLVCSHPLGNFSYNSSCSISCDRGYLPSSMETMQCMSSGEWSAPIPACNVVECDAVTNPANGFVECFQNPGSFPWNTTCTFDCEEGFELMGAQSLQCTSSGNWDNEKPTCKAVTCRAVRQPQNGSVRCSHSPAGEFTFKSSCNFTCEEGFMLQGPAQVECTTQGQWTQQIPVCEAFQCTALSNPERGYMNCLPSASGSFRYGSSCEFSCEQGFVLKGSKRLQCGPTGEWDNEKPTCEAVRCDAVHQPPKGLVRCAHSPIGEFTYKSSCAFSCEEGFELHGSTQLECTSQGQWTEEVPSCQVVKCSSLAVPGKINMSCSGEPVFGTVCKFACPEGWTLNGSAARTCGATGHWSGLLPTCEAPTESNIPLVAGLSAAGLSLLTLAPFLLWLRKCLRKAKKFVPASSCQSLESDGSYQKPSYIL
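Assay system: HUVEC primary endothelial cells. Input: 3,000 HUVEC seeded per well. Doses: one compound dose added by pin transfer. Read-out basis: % PE-positive cells. Benchmarks: TNF-alpha high, DMSO low. Detection: immunofluorescence imaging. Buffer or medium: EGM-2, gelatin.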
An asterisk follows results filed as active; ? = inconclusive; . = no result shown; ! = repeats disagree. In the library only some 2% were active in any assay of this set; here they are far more common.

SMILES	Xi reactivation	S100A4 inh HTS	DENV2 CPE	E-selectin induc
COC(=O)c1ccccc1NC(=O)N1c2ccccc2CC1C (stereo not drawn)	.	-4.3	.	.
CO[C@H]1CN(C)C(=O)c2ccc(NC(=O)C3CC3)cc2OC[C@H](C)N(C(C)=O)C[C@H]1C	0.3	-10.4	18.5	0.1
Cc1ccc(C2C(C#N)=C(N)OC3=C2C(=O)CCC3)s1 (stereo not drawn)	0.0	-3.5	7.1	.
CC(C)NC(=O)N(C)C[C@@H]1Oc2c(NC(=O)Nc3cccc4ccccc34)cccc2C(=O)N([C@H](C)CO)C[C@@H]1C	0.0	-9.6	5.7	0.5
O=C(C[C@H]1C=C[C@H](NC(=O)Nc2ccccc2F)[C@H](CO)O1)NCc1ccccc1	0.2	-7.3	-0.2	3.2
CNc1ccccc1C(C)(C)c1cc(-c2cccc(Br)c2)no1	0.0	-53.4	6.0	83.6*
C[C@H](CO)N1C[C@H](C)[C@@H](CN(C)C(=O)Nc2cccc3ccccc23)OCCCC[C@H](C)Oc2ccc(NC(=O)NC3CCCCC3)cc2C1=O	0.0	3.2	113.0*	.
CN1C(=O)c2cc(NS(=O)(=O)c3cccc(F)c3)ccc2OC[C@H]2O[C@@H](CC(=O)O)CC[C@@H]21	0.5	7.8	71.2*	0.0
Cc1cc(NS(=O)(=O)c2ccc(NC(=O)Cc3ccccc3)cc2)nc(C)n1	0.4	0.6	-5.3	.
COc1ccc(S(=O)(=O)N(C)C[C@@H]2Oc3ccc(NC(=O)Nc4ccc5c(c4)OCO5)cc3CC(=O)N([C@@H](C)CO)C[C@@H]2C)cc1	-0.1	-9.2	1.0	-13.1
COc1ccc2c3c(n(C)c2c1)[C@H](CO)NCC31CN(C(=O)Nc2ccccc2F)C1	0.0	-6.2	41.2*	0.4
COc1cccc(C(=O)Nc2cc3c(cc2C(C)=O)OCCO3)c1	0.0	0.1	76.1*	1.1
COc1ccc2c3c(n(C)c2c1)[C@H](CO)N(C(=O)C1CCC1)CC31CN(Cc2cccc(F)c2)C1	0.3	8.4	22.0*	0.2
COC(=O)[C@@]1(Cc2ccc(F)cc2)[C@H]2c3cc(C(=O)N4CCCC4)n(CCc4ccc(OC)c(Br)c4)c3C[C@H]2CN1C(=O)c1ccccc1	0.0	-13.9	-6.1	-7.3
COc1c[nH]n(-c2ccccc2)c(=O)c1=O	-0.2	-5.6	-1.2	.
Cc1ccc(F)cc1S(=O)(=O)N[C@H]1CCN(Cc2ccc(OC(C)C)cc2)C1	.	0.4	29.1*	.
O=C(CNc1cccc(S(=O)(=O)N2CCOCC2)c1)Nc1cccc(Br)c1	-0.1	-4.1	27.2*	0.4
N#C[C@H]1[C@H](c2ccccc2C2=CCCCC2)[C@H](CO)N1C(=O)NC1CCCC1	0.0	-15.1	4.8	-0.1
O=C(c1cccnc1)N1CC2(C1)[C@@H](c1ccccc1)[C@@H](CO)N2CC1CC1	0.0	3.9	20.3*	0.6
CCC(=O)N1CC2(C1)[C@H](c1ccccc1)[C@H](CO)N2C(=O)c1cccnc1	0.1	-9.8	23.9*	-0.2
CNC[C@H]1Oc2ccc(NS(=O)(=O)c3ccc(F)cc3)cc2C(=O)N([C@H](C)CO)C[C@H]1C	-0.8	.	.	.
Nc1ccnn1-c1ccccc1	0.0	-1.5	6.9	1.1
COc1ccc(CC(=O)OCC(=O)NCc2ccc(F)cc2)cc1	0.0	2.7	-7.9	0.6
O=C(CNc1cccc(S(=O)(=O)N2CCCC2)c1)Nc1cccc(Br)c1	8.3	1.8	?	-0.5
O=C(N1CCOCC1)[C@]1(Cc2ccccc2)N=C(c2ccc(OCCCO)cc2)O[C@@H]1c1ccccc1	.	0.0	17.7	.
SMILES	Xi reactivation	S100A4 inh HTS	DENV2 CPE	E-selectin induc
COc1ccc(S(=O)(=O)N(C)C[C@@H]2OCCCC[C@H](C)Oc3ccc(NC(=O)NC(C)C)cc3C(=O)N([C@@H](C)CO)C[C@H]2C)cc1	0.2	3.9	49.2*	0.0
CN(CC(=O)Nc1ccc(Cl)c(Cl)c1)C1CCCCC1	0.1	-20.6	8.8	75.2*
CCN(C[C@H]1N[C@@](Cc2ccccc2)(C(=O)OC)[C@H]2C(=O)N(C)C(=O)[C@@H]12)S(=O)(=O)c1ccc(OC(F)(F)F)cc1	0.0	2.2	83.5*	.
COCC(=O)N(C)C[C@H]1N[C@@](Cc2ccccc2)(C(=O)OC)[C@H]2C(=O)N(C)C(=O)[C@@H]12	-0.1	-0.6	0.1	-4.5
CCc1ccc(-c2nc(CSCC(=O)N3CCN(c4ncccn4)CC3)c(C)o2)cc1	0.2	11.8	86.5*	0.0
CCOC=C1SC(=S)N(c2ccccc2OC)C1=O	0.0	126.9*	-4.7	-2.5
CC(C)(C)S(=O)N1Cc2cc(C(=O)NCc3ccc4c(c3)OCO4)nc(-c3cccc(C#CCC4CCCC4)c3)c2[C@H]1CCO (stereo partly drawn)	.	-18.4	6.5	.
CCN1CCN(C(=O)C2CC(=O)N(c3ccc(Cl)cc3)C2)CC1 (stereo not drawn)	0.0	-0.7	61.1*	-0.1
C[C@H](CO)N1C[C@H](C)[C@H](CN(C)S(=O)(=O)c2ccc(Oc3ccccc3)cc2)OCc2cn(nn2)CCCC1=O	0.0	14.3	22.1*	0.1
CCN=C1NC(c2ccccc2C(F)(F)F)C(C(=O)OC)=C(C)N1C (stereo not drawn)	0.3	-10.8	20.9*	-0.1
COCC(=O)Nc1ccc2c(c1)[C@@H]1C[C@H](CC(=O)N(C)C)O[C@@H](CO)[C@@H]1O2	0.4	-10.0	30.5*	0.3
C[C@@H]1CN([C@H](C)CO)C(=O)c2cccc(NC(=O)CCCCCC(=O)Nc3ccccc3N)c2O[C@H]1CN(C)S(=O)(=O)c1cccs1	0.4	74.0*	12.0	-0.1
Cc1ccc(S(=O)(=O)N(C)C[C@@H]2OCCCC[C@H](C)Oc3ccc(NS(=O)(=O)c4c(C)noc4C)cc3C(=O)N([C@@H](C)CO)C[C@@H]2C)cc1	0.1	-1.0	81.3*	.
C[C@@H]1CN([C@@H](C)CO)C(=O)c2cc(NC(=O)Cc3cn(C)c4ccccc34)ccc2O[C@H]1CN(C)C(=O)Nc1ccccc1	0.1	-13.9	34.8*	0.0
CC(NCC(O)COc1ccc2ccccc2c1)c1ccccc1 (stereo not drawn)	0.0	2.6	9.1	-0.1
CCOC(=O)C1=C(C)NC2=C(C(=O)CCC2)C1c1coc2ccccc2c1=O (stereo not drawn)	.	3.8	-0.9	.
CC(C)N(Cc1ccccc1)C(=S)Nc1ccc(F)cc1	0.0	-0.2	0.7	1.4
CN(C)CC(=O)N1[C@H](C#N)[C@H](c2ccc(-c3ccc(C(=O)N(C)C)cc3)cc2)[C@H]1CO	-0.1	-1.5	37.5*	0.1
